This note sets out measurements from ChEMBL document CHEMBL4665862, “Synthesis and biological activity of C-7, C-9 and C-10 modified taxane analogues from 1-deoxybaccatin VI” (Bioorg Med Chem, 2020).

A short description of experiment [1]: Potency index, ratio of paclitaxel IC50 to compound IC50 for cytotoxicity against drug-resistant human A549/T cells assessed as reduction in cell viability incubated for 72 hrs by CCK-8 assay. It counts as functional.
Another experiment relates to MDA-MB-231. The experiment in a line: Cytotoxicity against human MDA-MB-231 cells assessed as reduction in cell viability incubated for 72 hrs by CCK-8 assay. It counts as functional, cell-based. The conditions noted are these: MDA-MB-231, 72 h. The procedure, abridged: (§1)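 Exponentially growing human tumour cells were exposed for 72 h to compounds formulated in DMSO solution. Cell survival was read by the CCK-8 method, and IC50 values were taken from the dose–response curves.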
In general terms: Tetrazolium assays rely on reduction of a dye to a coloured formazan, in cell work by metabolically active cells.

The nature of experiment [2]: Cytotoxicity against human drug-resistant A549/T cells assessed as reduction in cell viability incubated for 72 hrs by CCK-8 assay. It counts as functional, cell-based. The conditions noted are these: A549, 72 h. The procedure, abridged:
as §1

The next experiment relates to A549. Description: Cytotoxicity against human A549 cells assessed as reduction in cell viability incubated for 72 hrs by CCK-8 assay. It counts as functional, cell-based. The settings on record: A549, 72 h. The procedure, abridged:
as §1

pIC50: −log10 of the molar value.

With `CC(=O)O[C@H]1C[C@H]2OC[C@@]2(OC(C)=O)[C@H]2[C@H](OC(=O)c3ccccc3)C3C[C@H](OC(=O)[C@H](O)[C@@H](NC(=O)c4ccc(C)cc4)c4ccccc4)C(C)=C([C@H]4OC(=O)O[C@@H]4[C@]12C)C3(C)C` (some centres undefined), the Ratio in experiment [1] is reported as 7. In addition, the pIC50 (commonly the IC50 on a negative log10 scale, so that one unit is a factor of ten) in the experiment with MDA-MB-231 is 6.92; in experiment [2] it was 6.64; in the experiment on A549 it was 7.21.

Take `CC(=O)O[C@H]1C[C@H]2OC[C@@]2(OC(C)=O)[C@H]2[C@H](OC(=O)c3ccccc3)C3C[C@H](OC(=O)[C@H](O)[C@@H](NC(=O)c4cccc(Br)c4)c4ccccc4)C(C)=C([C@H]4OC(=O)O[C@@H]4[C@]12C)C3(C)C` (some centres undefined): the pIC50 is 5.70 in the experiment on MDA-MB-231, 5.54 in experiment [2] and 6.48 with A549.

For `CC(=O)O[C@H]1C[C@H]2OC[C@@]2(OC(C)=O)[C@H]2[C@H](OC(=O)c3ccccc3)C3C[C@H](OC(=O)[C@H](O)[C@@H](NC(=O)c4ccc(F)c(F)c4)c4ccccc4)C(C)=C([C@H]4OC(=O)O[C@@H]4[C@]12C)C3(C)C` (some centres undefined), the pIC50 with MDA-MB-231 is 5.71; in experiment [2], 5.54; in the experiment on A549, 6.39.

For the compound `CC(=O)O[C@H]1C[C@H]2OC[C@@]2(OC(C)=O)[C@H]2[C@H](OC(=O)c3ccccc3)C3C[C@H](OC(=O)[C@H](O)[C@@H](NC(=O)c4ccc(F)cc4)c4ccccc4)C(C)=C([C@H]4OC(=O)O[C@@H]4[C@]12C)C3(C)C` (some centres undefined), the pIC50 was 6.68 in the experiment on MDA-MB-231, 5.99 in experiment [2] and 6.88 with A549.

As for `CC(=O)O[C@H]1C[C@H]2OC[C@@]2(OC(C)=O)[C@H]2[C@H](OC(=O)c3ccccc3)C3C[C@H](OC(=O)[C@H](O)[C@@H](NC(=O)c4ccccc4)c4ccccc4)C(C)=C([C@H]4OC(=O)O[C@@H]4[C@]12C)C3(C)C` (some centres undefined), the Ratio in experiment [1] was 7. Further, the pIC50 is 6.91 with MDA-MB-231, 6.64 in experiment [2] and 7.66 with A549.

`CC(=O)O[C@H]1C[C@H]2OC[C@@]2(OC(C)=O)[C@H]2[C@H](OC(=O)c3ccccc3)C3C[C@H](OC(=O)[C@H](O)[C@@H](NC(=O)c4ccccc4F)c4ccccc4)C(C)=C([C@H]4OC(=O)O[C@@H]4[C@]12C)C3(C)C` (some centres undefined): the figures for the pIC50 (in the experiment on MDA-MB-231; in experiment [2]; with A549) were 6.74, 5.31 and 6.94, respectively.

For the compound `CC(=O)O[C@H]1C[C@H]2OC[C@@]2(OC(C)=O)[C@H]2[C@H](OC(=O)c3ccccc3)C3C[C@H](OC(=O)[C@H](O)[C@@H](NC(=O)c4cccc(F)c4)c4ccccc4)C(C)=C([C@H]4OC(=O)O[C@@H]4[C@]12C)C3(C)C` (some centres undefined), the pIC50 in the experiment with MDA-MB-231 was 6.74; in experiment [2], 5.63; in the experiment on A549, 7.17.

On to `COc1cccc(C(=O)N[C@@H](c2ccccc2)[C@@H](O)C(=O)O[C@H]2CC3[C@@H](OC(=O)c4ccccc4)[C@@H]4[C@]5(OC(C)=O)CO[C@@H]5C[C@H](OC(C)=O)[C@@]4(C)[C@H]4OC(=O)O[C@@H]4C(=C2C)C3(C)C)c1` (some centres undefined), for which the pIC50 with MDA-MB-231 was 7.17; in experiment [2] it was 5.52; with A549, 7.16.

Consider `CC(=O)O[C@H]1C(=O)[C@@]2(C)[C@H]([C@H](OC(=O)c3ccccc3)[C@]3(O)C[C@H](OC(=O)[C@H](O)[C@@H](NC(=O)c4ccccc4)c4ccccc4)C(C)=C1C3(C)C)[C@]1(OC(C)=O)CO[C@@H]1C[C@@H]2O` [PACLITAXEL], for which the negative-log IC50 (pIC50) is 7.70 with MDA-MB-231, 5.80 in experiment [2] and 7.89 in the experiment with A549.
